These results are taken from ChEMBL document CHEMBL4261610, “Structure-activity relationships of pyrazole-4-carbodithioates as antibacterials against methicillin-resistant Staphylococcus aureus” (Bioorg Med Chem Lett, 2018).

In brackets after ≈: the same amount, converted by molar mass. Activity calls are given as the source filed them. The calls are words filed in the database; no cut-off is given here. A value given as a limit tells only on which side of the number the result lay.

The nature of series [1]: Cytotoxicity against human HKC8 cells after 24 hrs by WST1 assay. Conditions: HKC8, 24 h. Format: cell-based. The method, boiled down:
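Human HKC-8 cells were exposed to compound, and cytotoxicity was reported as IC₅₀ in μg/mL.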
Background: Tetrazolium assays rely on reduction of a dye to a coloured formazan, in cell work by metabolically active cells.

Series [2] is described as follows: Selectivity index, ratio of IC50 for human HKC8 cells to MIC for methicillin-resistant Staphylococcus aureus MW2. Format: toxicity. The following applies: read-out: Selectivity Index. The method, boiled down:
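Ratio of the cytotoxic IC50 in human HKC-8 kidney cells to the MIC against MRSA MW2. Both values are in μg/mL and were measured in this work.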

Series [3] relates to Staphylococcus aureus. As to the kind of experiment: Antibacterial activity against methicillin-resistant Staphylococcus aureus MW2 after 24 hrs by two-fold broth microdilution method. Format: functional. The following applies: MW2, 24 h. The method, boiled down: (§1)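 Read-out is the minimum inhibitory concentration against MRSA strain MW2, expressed in μg/mL.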
The nature of series [4]: Inhibition of DNA replication in cell-free system at >160 uM using 5'-flap-primed M13 ssDNA template/dNTP pretreated for 5 mins followed by DNA addition and measured after 20 mins by helicase-independent polymerase3 primer extension-strand displacement rolling circle assay. Format: functional. The method in brief: (§2)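 The cell-free bacterial replication system holds all enzymes, ancillary proteins, nucleotide precursors and DNA template needed to duplicate circular bacterial DNA. Covalent reaction with any component would read out as loss of replication.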

Series [5] is described as follows: Inhibition of DNA replication in cell-free system at <640 uM using 5'-flap-dsDNA template/dNTP after 20 mins by helicase-dependent leading strand rolling circle replication assay. Format: functional. The method in brief:
as §2

Series [6] relates to dsDNA. As to the kind of experiment: Binding affinity to Dst double stranded DNA (unknown origin) at DNA to compound ratio of 1:2.5 to 1:10 after 20 mins by ESI-MS analysis. Format: nucleic-acid assay.
Series [7] has as its system dsDNA. Put plainly: Binding affinity to Rt1 double stranded DNA (unknown origin) at DNA to compound ratio of 1:2.5 to 1:10 after 20 mins by ESI-MS analysis. Format: nucleic-acid assay.
A further series deals with DNA. Put plainly: Binding affinity to ER04 single stranded DNA (unknown origin) at DNA to compound ratio of 1:2.5 to 1:10 after 20 mins by ESI-MS analysis. Format: nucleic-acid assay.
A short description of series [8]: Inhibition of RNA transcription in cell-free system. Format: functional.
In series [9] the test system is Quadruplex DNA. As to the kind of experiment: Binding affinity to ER03 quadruplex DNA (unknown origin) at DNA to compound ratio of 1:2.5 to 1:10 after 20 mins by ESI-MS analysis. Format: nucleic-acid assay.
The test system of series [10] is Quadruplex DNA. As to the kind of experiment: Binding affinity to G5 quadruplex DNA (unknown origin) at DNA to compound ratio of 1:2.5 to 1:10 after 20 mins by ESI-MS analysis. Format: nucleic-acid assay.
For series [11], the system named is dsDNA. Put plainly: Binding affinity to D2 double stranded DNA (unknown origin) at DNA to compound ratio of 1:2.5 to 1:10 after 20 mins by ESI-MS analysis. Format: nucleic-acid assay.
Series [12] concerns Staphylococcus aureus. Put plainly: Antibacterial activity against methicillin-resistant Staphylococcus aureus MW2. Format: functional. The method, boiled down:
as §1

Series [13] in a line: Binding affinity to RNA oligonucleotide (unknown origin). The method in brief: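 RNA oligonucleotides were incubated with compound, and adduct formation was examined by ESI mass spectrometry.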

Turning to `CCCSC(=S)c1c(-c2ccc([N+](=O)[O-])cc2)nn(-c2ccccc2)c1O`, the IC50 in series [1] came out at 0.5 mg/L (≈ 1.25 µM). Besides, the selectivity ratio in series [2] is 0.5. The compound also returned an MIC against Staphylococcus aureus [3] of 1 mg/L (≈ 2.5 µM).

Compound `CSC(=S)c1c(C)nn(-c2ccccc2)c1O` displayed an IC50 in [1] of 16 mg/L (≈ 60.5 µM). For the same compound, in series [2], the selectivity ratio stood at 1. The same compound returned an MIC against Staphylococcus aureus [3] of 16 mg/L (≈ 60.5 µM).

`CCCSC(=S)c1c(-c2ccc(C#N)cc2)nn(-c2ccccc2)c1O`: in the series with Staphylococcus aureus [3], the minimum inhibitory concentration (MIC) came to 2 mg/L (≈ 5.27 µM).

Take `Cc1nn(-c2ccccc2)c(O)c1C(=S)SCc1ccccc1`: in series [1], the midpoint of inhibition, the IC50, lay at 32 mg/L (≈ 94 µM). The selectivity ratio in series [2] lay in the range of 8 to 16. The same compound yielded an MIC in the series on Staphylococcus aureus [3] of 2 to 4 mg/L (≈ 5.87 to 11.7 µM).

`CCCNC(=S)c1c(C)nn(-c2ccccc2)c1O` gave an MIC in the series on Staphylococcus aureus [3] greater than 64 mg/L.

As for `CCCSC(=S)c1c(-c2ccc(Cl)cc2)nn(-c2ccccc2)c1O`, the IC50 in series [1] came out at 4 mg/L (≈ 10.3 µM). In series [2], the selectivity ratio was in the range of 4 to 8. Further, the MIC against Staphylococcus aureus [3] lay within 0.5 to 1 mg/L (≈ 1.29 to 2.57 µM).

In series [1], `CCCSC(=S)c1c(-c2ccccc2)nn(-c2ccccc2)c1O` registered an IC50 of 32 mg/L (≈ 90.3 µM). The selectivity ratio in [2] stood at 16. Also, the lowest concentration to inhibit growth against Staphylococcus aureus [3] (MIC) was 2 mg/L (≈ 5.64 µM).

`CCCOC(=O)c1c(C)nn(-c2ccccc2)c1O` gave a minimal inhibitory concentration (MIC) in the series with Staphylococcus aureus [3] greater than 64 mg/L.

On to `CCCSC(=S)c1c(C)nn(-c2ccc(OC)cc2)c1O`, for which 8 mg/L (≈ 24.8 µM) was the least that counted as inhibitory against Staphylococcus aureus [3] (MIC).

In series [1], `CCCSC(=S)c1c(-c2ccc(C)cc2)nn(-c2ccccc2)c1O` displayed an IC50 of 8 mg/L (≈ 21.7 µM). The selectivity ratio in series [2] is 4 to 8. This compound also had an MIC in the series with Staphylococcus aureus [3] of 1 to 2 mg/L (≈ 2.71 to 5.43 µM).

In the series with Staphylococcus aureus [3], `CCCSC(=S)c1c(-c2ccc(Br)cc2)nn(-c2ccccc2)c1O` showed an MIC of 0.5 mg/L (≈ 1.15 µM).

`CCCSC(=S)c1c(C)nn(-c2ccc(C)cc2)c1O`: in the series on Staphylococcus aureus [3], the MIC came out at 4 mg/L (≈ 13.1 µM).

Regarding `CCCSC(=S)c1c(C)nn(-c2ccc([N+](=O)[O-])cc2)c1O`, in series [1], the IC50 lay within 0.5 to 1 mg/L (≈ 1.48 to 2.96 µM). For the same compound, in [2], the selectivity ratio is 1. Also, the MIC with Staphylococcus aureus [3] lay in the range of 0.5 to 1 mg/L (≈ 1.48 to 2.96 µM).

For the compound `CCCSC(=S)c1c(C)nn(-c2ccccc2)c1O`, in [4], the inhibition result was “Active”. Besides, the inhibition entry in [5] and in [8] was “inactive” throughout. Moreover, the IC50 in [1] turned out to be 4 mg/L (≈ 13.7 µM). Also, the result in the series on dsDNA [6], in the series on dsDNA [7], with DNA, in the series with Quadruplex DNA [9], with Quadruplex DNA [10] and in the series on dsDNA [11] was inactive. Besides, the result in series [13] was inactive. Besides, in [2], the selectivity ratio was 1. For the same compound, the MIC against Staphylococcus aureus [3] and against Staphylococcus aureus [12] was 4 mg/L (≈ 13.7 µM) throughout.

`CCCSC(=S)c1c(C)nn(-c2ccc(F)cc2)c1O` showed an MIC in the series with Staphylococcus aureus [3] of 2 to 4 mg/L (≈ 6.44 to 12.9 µM).

Turning to `CCCSC(=S)c1c(-c2ccc(C(F)(F)F)cc2)nn(-c2ccccc2)c1O`, in the series on Staphylococcus aureus [3], the MIC lay within 32 to 64 mg/L (≈ 75.7 to 151 µM).

The compound `Cc1nn(-c2ccccc2)c(O)c1C(=S)Sc1cccnc1` showed an MIC with Staphylococcus aureus [3] of 16 to 32 mg/L (≈ 48.9 to 97.7 µM).

`CCCSC(=S)c1c(-c2ccc(F)cc2)nn(-c2ccccc2)c1O` registered an IC50 in [1] of 4 mg/L (≈ 10.7 µM). The selectivity ratio in series [2] worked out at 4. This compound showed an MIC against Staphylococcus aureus [3] of 1 mg/L (≈ 2.68 µM).

Take `CSC(SC)=C1C(=O)N(c2ccccc2)N=C1C`: the MIC with Staphylococcus aureus [3] was greater than 64 mg/L.

In [1], `C=CCSC(=S)c1c(C)nn(-c2ccccc2)c1O` showed an IC50 of 16 to 32 mg/L (≈ 55.1 to 110 µM). Further, the selectivity ratio in series [2] lay in the range of 2 to 4. This compound yielded an MIC in the series with Staphylococcus aureus [3] of 4 to 8 mg/L (≈ 13.8 to 27.5 µM).

Compound `CCCSC(=S)c1c(C)nn(-c2ccc(Cl)cc2)c1O` gave an MIC with Staphylococcus aureus [3] of 2 to 4 mg/L (≈ 6.12 to 12.2 µM).

With `CCCSC(=S)c1c(-c2ccc(OC)cc2)nn(-c2ccccc2)c1O`, the IC50 in series [1] was 8 mg/L (≈ 20.8 µM). Moreover, the selectivity ratio in [2] was 4. In the series on Staphylococcus aureus [3], this compound showed an MIC of 2 mg/L (≈ 5.2 µM).

In turn, `CCCSC(=S)c1c(C)nn(-c2ccc(C#N)cc2)c1O` registered an MIC against Staphylococcus aureus [3] of 2 mg/L (≈ 6.3 µM).

Compound `CCCSC(=S)c1c(C)nn(-c2ccc(Br)cc2)c1O` registered an MIC against Staphylococcus aureus [3] of 1 to 2 mg/L (≈ 2.69 to 5.39 µM).

`CCCCSC(=S)c1c(C)nn(-c2ccccc2)c1O`: in series [1], inhibition was half-maximal at 4 mg/L (≈ 13.1 µM) (IC50). For the same compound, the selectivity ratio in series [2] was 1 to 2. The same compound gave an MIC against Staphylococcus aureus [3] of 2 to 4 mg/L (≈ 6.53 to 13.1 µM).

With `CCCNC(=O)c1c(C)nn(-c2ccccc2)c1O`, in the series on Staphylococcus aureus [3], the MIC was greater than 64 mg/L.

For `CCSC(=S)c1c(C)nn(-c2ccccc2)c1O`, in series [1], the IC50 was found to be 8 mg/L (≈ 28.7 µM). In addition, the selectivity ratio in series [2] is 1. Also, the minimum inhibitory concentration (MIC) in the series on Staphylococcus aureus [3] was found to be 8 mg/L (≈ 28.7 µM).

As a reminder, the IC50 is the concentration needed to halve the response being measured. Low values mean higher potency, high ones lower potency. By MIC is commonly meant the lowest concentration found to suppress growth.
